Measured values published in ChEMBL document CHEMBL1142894, “Preparation of 5-aryl-3-alkylthio-l,2,4-triazoles and corresponding sulfones with antiinflammatory-analgesic activity” (Bioorg Med Chem, 2007).
Calls of active or inactive are those of the source. No cut-off for these calls is given here.

Assays:
[1] = tested on: Mus musculus; assay: Antiinflammatory activity against carrageenan-induced paw edema in Swiss albino mouse assessed as swelling thickness at 50 mg/kg, po after 90 mins; assay type: functional
Outline: (§1)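 Oral dosing in 0.5% CMC; vehicle to controls. Then carrageenan (0.5 mg/25 ll, freshly suspended in 154 mM saline) injected into the right hind paw subplantar tissue; saline into the left paw. Right-left footpad thickness difference measured by dial gauge calliper every 90 min over 6 h. Inhibition % is relative to vehicle control. n = 6; mean ± SEM.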

[2] = tested on: Mus musculus; assay: Inhibition of p-benzoquinone-induced writhing in Swiss albino mouse at 50 mg/kg, po relative to control; assay type: functional
Outline: (§2)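 Mice, n = 6 per group, dosed orally with a suspension in 0.5% sodium CMC. 60 min later, 0.1 ml/10 g of 2.5% […] p-benzoquinone in distilled water given ip. Abdominal writhes counted per animal for 15 min, starting 5 min after injection. Expressed as % change in mean writhing count versus vehicle controls.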

[3] = tested on: Mus musculus; assay: Antiinflammatory activity against carrageenan-induced paw edema in Swiss albino mouse assessed as swelling thickness at 50 mg/kg, po after 180 mins; assay type: functional; outline: as §1
[4] = tested on: Mus musculus; assay: Antiinflammatory activity against carrageenan-induced paw edema in Swiss albino mouse assessed as swelling thickness at 25 mg/kg, po after 180 mins; assay type: functional; outline: as §1
[5] = tested on: Mus musculus; assay: Antiinflammatory activity against carrageenan-induced paw edema in Swiss albino mouse assessed as swelling thickness at 25 mg/kg, po after 90 mins; assay type: functional; outline: as §1
[6] = tested on: Mus musculus; assay: Antiinflammatory activity against carrageenan-induced paw edema in Swiss albino mouse assessed as swelling thickness at 50 mg/kg, po after 360 mins; assay type: functional; outline: as §1
[7] = tested on: Mus musculus; assay: Inhibition of carrageenan-induced paw edema in Swiss albino mouse at 50 mg/kg, po after 90 mins relative to control; assay type: functional; details: 1.5 h
Outline: (§3)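 Mice, n = 6 per group. Test agent given orally as a suspension in 0.5% sodium CMC in distilled water; controls received vehicle only. Afterwards, 0.5 mg/25 ll carrageenan in saline (154 mM NaCl) injected subplantar into the right hind paw, saline into the left. Right-minus-left footpad thickness measured by dial gauge caliper every 90 min for 6 h. Inhibition is relative to vehicle-control group means.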

[8] = tested on: Mus musculus; assay: Antiinflammatory activity against carrageenan-induced paw edema in Swiss albino mouse assessed as swelling thickness at 50 mg/kg, po after 270 mins; assay type: functional; outline: as §1
[9] = tested on: Mus musculus; assay: Inhibition of carrageenan-induced paw edema in Swiss albino mouse at 25 mg/kg, po after 90 mins relative to control; assay type: functional; details: 1.5 h; outline: as §1
[10] = tested on: Mus musculus; assay: Inhibition of carrageenan-induced paw edema in Swiss albino mouse at 100 mg/kg, po after 270 mins relative to control; assay type: functional; details: 4.5 h; outline: as §1
[11] = tested on: Mus musculus; assay: Antiinflammatory activity against carrageenan-induced paw edema in Swiss albino mouse assessed as swelling thickness at 200 mg/kg, po after 360 mins; assay type: functional; outline: as §1
[12] = tested on: Mus musculus; assay: Inhibition of carrageenan-induced paw edema in Swiss albino mouse at 50 mg/kg, po after 270 mins relative to control; assay type: functional; details: 4.5 h; outline: as §3
[13] = tested on: Mus musculus; assay: Inhibition of carrageenan-induced paw edema in Swiss albino mouse at 25 mg/kg, po after 180 mins relative to control; assay type: functional; details: 3 h; outline: as §1
[14] = tested on: Mus musculus; assay: Analgesic activity against p-benzoquinone-induced abdominal constriction in Swiss albino mouse assessed as number of writhings at 100 mg/kg, po; assay type: functional, Abdomen
Outline: (§4)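 Test samples given orally in 0.5% CMC; vehicle to controls. 60 min later, 2.5% (v/v) p-benzoquinone in distilled water, 0.1 ml/10 g, given i.p. Mice housed singly; writhes counted for 15 min starting 5 min after injection. Activity is % change from vehicle controls. n = 6; mean ± SEM.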

[15] = tested on: Mus musculus; assay: Gastric-ulcerogenic effect in Swiss albino mouse assessed as lesions at 25 mg/kg, po; assay type: functional, organism-based; set-up: dose 25 mg/kg
Outline: (§5)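 Mice killed under deep ether anesthesia 3 h after the writhing test; the oral dose in 0.5% CMC was the one used in that test. Stomachs removed, opened along the great curvature and examined under a dissecting microscope for lesions or bleeding. Reported as ratio of ulceration; n = 6.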

[16] = tested on: Mus musculus; assay: Inhibition of carrageenan-induced paw edema in Swiss albino mouse at 200 mg/kg, po after 270 mins relative to control; assay type: functional; details: 4.5 h; outline: as §1
[17] = tested on: Mus musculus; assay: Inhibition of carrageenan-induced paw edema in Swiss albino mouse at 50 mg/kg, po after 180 mins relative to control; assay type: functional; details: 3 h; outline: as §1
[18] = tested on: Mus musculus; assay: Antiinflammatory activity against carrageenan-induced paw edema in Swiss albino mouse assessed as swelling thickness at 200 mg/kg, po after 180 mins; assay type: functional; outline: as §1
[19] = tested on: Mus musculus; assay: Analgesic activity against p-benzoquinone-induced abdominal constriction in Swiss albino mouse assessed as number of writhings at 25 mg/kg, po; assay type: functional, Abdomen; outline: as §4
[20] = tested on: Mus musculus; assay: Inhibition of carrageenan-induced paw edema in Swiss albino mouse at 100 mg/kg, po after 180 mins relative to control; assay type: functional; details: 3 h; outline: as §1
[21] = tested on: Mus musculus; assay: Analgesic activity against p-benzoquinone-induced abdominal constriction in Swiss albino mouse assessed as number of writhings at 50 mg/kg, po; assay type: functional, Abdomen; outline: as §4
[22] = tested on: Mus musculus; assay: Antiinflammatory activity against carrageenan-induced paw edema in Swiss albino mouse assessed as swelling thickness at 100 mg/kg, po after 360 mins; assay type: functional; outline: as §1
[23] = tested on: Mus musculus; assay: Inhibition of p-benzoquinone-induced writhing in Swiss albino mouse at 200 mg/kg, po relative to control; assay type: functional; outline: as §2
[24] = tested on: Mus musculus; assay: Acute toxicity in Swiss albino mouse assessed as lethal effect at 50 mg/kg/day, po after 72 hrs; assay type: organism-based; set-up: route oral; details: in vivo
Outline: (§6)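 Oral single dose suspended in 0.5% carboxymethylcellulose, given after a 24 h fast; food and water returned 1 h after dosing. Vehicle-only controls. Mice observed at 1 h, then once daily for 72 h, for toxic signs and mortality.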

[25] = tested on: Mus musculus; assay: Inhibition of p-benzoquinone-induced writhing in Swiss albino mouse at 25 mg/kg, po relative to control; assay type: functional; outline: as §2
[26] = tested on: Mus musculus; assay: Acute toxicity in Swiss albino mouse assessed as lethal effect at 100 mg/kg/day, po after 72 hrs; assay type: organism-based; set-up: route oral; details: in vivo; outline: as §6
[27] = tested on: Mus musculus; assay: Antiinflammatory activity against carrageenan-induced paw edema in Swiss albino mouse assessed as swelling thickness at 200 mg/kg, po after 90 mins; assay type: functional; outline: as §1
[28] = tested on: Mus musculus; assay: Antiinflammatory activity against carrageenan-induced paw edema in Swiss albino mouse assessed as swelling thickness at 100 mg/kg, po after 180 mins; assay type: functional; outline: as §1
[29] = tested on: Mus musculus; assay: Inhibition of carrageenan-induced paw edema in Swiss albino mouse at 100 mg/kg, po after 90 mins relative to control; assay type: functional; details: 1.5 h; outline: as §1
[30] = tested on: Mus musculus; assay: Inhibition of carrageenan-induced paw edema in Swiss albino mouse at 25 mg/kg, po after 360 mins relative to control; assay type: functional; details: 6 h; outline: as §1
[31] = tested on: Mus musculus; assay: Gastric-ulcerogenic effect in Swiss albino mouse assessed as lesions at 50 mg/kg, po; assay type: functional, organism-based; set-up: dose 50 mg/kg; outline: as §5
[32] = tested on: Mus musculus; assay: Antiinflammatory activity against carrageenan-induced paw edema in Swiss albino mouse assessed as swelling thickness at 200 mg/kg, po after 270 mins; assay type: functional; outline: as §1
[33] = tested on: Mus musculus; assay: Inhibition of carrageenan-induced paw edema in Swiss albino mouse at 100 mg/kg, po after 360 mins relative to control; assay type: functional; details: 6 h; outline: as §1
[34] = tested on: Mus musculus; assay: Antiinflammatory activity against carrageenan-induced paw edema in Swiss albino mouse assessed as swelling thickness at 25 mg/kg, po after 360 mins; assay type: functional; outline: as §1
[35] = tested on: Mus musculus; assay: Inhibition of carrageenan-induced paw edema in Swiss albino mouse at 25 mg/kg, po after 270 mins relative to control; assay type: functional; details: 4.5 h; outline: as §1
[36] = tested on: Mus musculus; assay: Antiinflammatory activity against carrageenan-induced paw edema in Swiss albino mouse assessed as swelling thickness at 100 mg/kg, po after 90 mins; assay type: functional; outline: as §1
[37] = tested on: Mus musculus; assay: Inhibition of p-benzoquinone-induced writhing in Swiss albino mouse at 100 mg/kg, po relative to control; assay type: functional; outline: as §2
[38] = tested on: Mus musculus; assay: Analgesic activity against p-benzoquinone-induced abdominal constriction in Swiss albino mouse assessed as number of writhings at 200 mg/kg, po; assay type: functional, Abdomen; outline: as §4
[39] = tested on: Mus musculus; assay: Acute toxicity in Swiss albino mouse assessed as lethal effect at 25 mg/kg/day, po after 72 hrs; assay type: organism-based; set-up: route oral; details: in vivo; outline: as §6
[40] = tested on: Mus musculus; assay: Antiinflammatory activity against carrageenan-induced paw edema in Swiss albino mouse assessed as swelling thickness at 100 mg/kg, po after 270 mins; assay type: functional; outline: as §1
[41] = tested on: Mus musculus; assay: Inhibition of carrageenan-induced paw edema in Swiss albino mouse at 50 mg/kg, po after 360 mins relative to control; assay type: functional; details: 6 h; outline: as §3
[42] = tested on: Mus musculus; assay: Inhibition of carrageenan-induced paw edema in Swiss albino mouse at 200 mg/kg, po after 90 mins relative to control; assay type: functional; details: 1.5 h; outline: as §1
[43] = tested on: Mus musculus; assay: Acute toxicity in Swiss albino mouse assessed as lethal effect at 200 mg/kg/day, po after 72 hrs; assay type: organism-based; set-up: route oral; details: in vivo; outline: as §6
[44] = tested on: Mus musculus; assay: Antiinflammatory activity against carrageenan-induced paw edema in Swiss albino mouse assessed as swelling thickness at 25 mg/kg, po after 270 mins; assay type: functional; outline: as §1
[45] = tested on: Mus musculus; assay: Inhibition of carrageenan-induced paw edema in Swiss albino mouse at 200 mg/kg, po after 360 mins relative to control; assay type: functional; details: 6 h; outline: as §1

CCSc1nc(-c2ccc(Cl)cc2)n[nH]1
Activity [1]: 39.1 10^-2mm | inhibition in vivo at 50 mg/kg [2]: 33.5% | Activity [3]: 43.2 10^-2mm | Activity [4]: 49.9 10^-2mm | Activity [5]: 45.9 10^-2mm | Activity [6]: 43.1 10^-2mm | inhibition in vivo at 50 mg/kg [7]: 26.5% | Activity [8]: 45.8 10^-2mm | inhibition in vivo at 25 mg/kg [9]: 13.7% | inhibition in vivo at 100 mg/kg [10]: 30.8% | Activity [11]: 74.2 10^-2mm | inhibition in vivo at 50 mg/kg [12]: 29.3% | inhibition in vivo at 25 mg/kg [13]: 15.9% | Activity [14]: 33.8 | Activity [15]: Active | inhibition in vivo at 200 mg/kg [16]: 2% | inhibition in vivo at 50 mg/kg [17]: 27.3% | Activity [18]: 59.9 10^-2mm | Activity [19]: 45.1 | inhibition in vivo at 100 mg/kg [20]: 25.8% | Activity [21]: 34.2 | Activity [22]: 44.2 10^-2mm | inhibition in vivo at 200 mg/kg [23]: 12.8% | Activity [24]: Non-toxic | inhibition in vivo at 25 mg/kg [25]: 12.3% | Activity [26]: Non-toxic | Activity [27]: 51.8 10^-2mm | Activity [28]: 38.2 10^-2mm | inhibition in vivo at 100 mg/kg [29]: 23.4% | inhibition in vivo at 25 mg/kg [30]: 17.1% | Activity [31]: Active | Activity [32]: 63.5 10^-2mm | inhibition in vivo at 100 mg/kg [33]: 35.8% | Activity [34]: 59.7 10^-2mm | inhibition in vivo at 25 mg/kg [35]: 16.9% | Activity [36]: 34.3 10^-2mm | inhibition in vivo at 100 mg/kg [37]: 28.5% | Activity [38]: 44.8 | Activity [39]: Non-toxic | Activity [40]: 40.7 10^-2mm | inhibition in vivo at 50 mg/kg [41]: 40.1% | inhibition in vivo at 200 mg/kg [42]: 2.6% | Activity [43]: Non-toxic | Activity [44]: 63.5 10^-2mm | inhibition in vivo at 200 mg/kg [45]: 3.4%
